Measurements: ChEMBL document CHEMBL4706506 (Eur J Med Chem, 2020)
Calls of active or inactive are those of the source. The rule behind the calls is not given here.

Key:
HCT-116 = assay: Antiproliferative activity against human HCT-116 cells assessed as inhibition of cell proliferation measured after 48 hrs by CCK-8 assay; assay type: functional, cell-based; details: HCT-116, 48 h
Procedure, shortened: (§1)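 RPMI-1640 with 10% FBS, 37 °C, 5% CO2. Cells seeded at 1-3 × 10^4/well and exposed to 0.00098–64 μM (nine 4-fold steps) or 0.1% DMSO vehicle for 48 h. CCK-8 then added for 4 h; absorbance read at 450 nm. IC50 taken from dose–response curves; mean ± SD of three independent experiments.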

A549 = assay: Antiproliferative activity against human A549 cells assessed as inhibition of cell proliferation measured after 48 hrs by CCK-8 assay; assay type: functional, cell-based; details: A549, 48 h; procedure, shortened: as §1
B16-F0 [1] = assay: Antiproliferative activity against mouse B16-F0 cells assessed as inhibition of cell proliferation measured after 48 hrs by CCK-8 assay; assay type: functional, cell-based; details: B16F0, 48 h; procedure, shortened: as §1
MCF7 [2] = assay: Antiproliferative activity against human MCF7 cells assessed as inhibition of cell proliferation measured after 48 hrs by CCK-8 assay; assay type: functional, cell-based; details: MCF7, 48 h
HeLa = assay: Antiproliferative activity against human HeLa cells assessed as inhibition of cell proliferation measured after 48 hrs by CCK-8 assay; assay type: functional, cell-based; procedure, shortened: as §1
B16-F0 [3] = assay: Induction of microtubule destabilization in mouse B16-F0 cells assessed as short and wrapped structure at 160 nM measured after 6 hrs by DAPI staining based immunofluorescent assay relative to control; assay type: cell-based
[4] = Inhibition of pig brain tubulin polymerization measured by light scattering based spectrophotometer method; assay type: tissue-based, Sus scrofa
Procedure, shortened: (§2)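 Porcine brain tubulin purified by three assembly/disassembly cycles and phosphocellulose chromatography. Mixed with graded compound concentrations in PEM (100 mM PIPES, 1 mM EGTA, 1 mM MgCl2) with 1 mM GTP and 5% glycerol. Polymerization followed at 37 °C by light scattering at 340 nm; variants ran at 30 °C, or with 5 min preincubation before GTP addition. IC50 reported.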

[5] = Binding affinity to pig brain tubulin at 30 degree C without preincubation; assay type: tissue-based, Sus scrofa; procedure, shortened: as §2
[6] = Metabolic stability in mouse liver microsomes assessed as half life in presence of NADPH at 0.5 uM measured after 4 hrs by LC/MS method; assay type: ADME, Microsome
MCF7 [7] = assay: Induction of cell cycle arrest in human MCF7 cells assessed as accumulation of cells at G2/M phase measured after 48 hrs by FACS Calibur flow cytometry in relative to control; assay type: functional, cell-based
Procedure, shortened: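 MCF-7 cells plated for 24 h, then exposed to compound (5 or 10 nM; DMSO control) for 48 h. Fixed in 70% ethanol at 4 °C for 12 h, then RNase A and propidium iodide staining for 30 min. DNA content measured by flow cytometry.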

[8] = Toxicity in C57/BL mouse […] with mouse B16-F0 cells assessed as body weight loss at 10 to 20 mg/kg, ip measured after 16 days in relative to control; assay type: organism-based; details: in vivo, 384 h, dose 10-20 mg/kg, time 16 day
[9] = Binding affinity to pig brain tubulin at 37 degree C preincubated for 5 mins; assay type: tissue-based, Sus scrofa; procedure, shortened: as §2
B16-F0 [10] = assay: Inhibition of tubulin polymerization in mouse B16-F0 cells at 160 nM measured after 6 hrs by DAPI staining based immunofluorescent assay relative to control; assay type: cell-based; details: dose 40.0 nM, in the assay text read “at 40 nM” for “at 160 nM”
Procedure, shortened: (§3)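 Fixed in 4% paraformaldehyde, permeabilized with 0.5% Triton X-100 for 15 min, goat serum blocked. Anti-tubulin antibody 2 h at 4 °C, then fluorescent secondary antibody and DAPI nuclear counterstain. Imaged by confocal microscopy.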

MCF7 [11] = assay: Inhibition of cell migration in human MCF7 cells measured after 24 hrs by phase contrast microscopy based wound healing assay relative to control; assay type: functional; details: dose 10-40 nM
Procedure, shortened: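 Confluent MCF-7 monolayers, grown 24 h, scratched with a pipette tip and washed with PBS. Medium with 0, 10, 20 or 40 nM compound added. Wounds photographed by phase contrast at 0 and 24 h; migration distance measured manually.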

B16-F0 [12] = assay: Inhibition of tubulin polymerization in mouse B16-F0 cells at 40 nM measured after 6 hrs by DAPI staining based immunofluorescent assay relative to control; assay type: cell-based; procedure, shortened: as §3
[13] = Metabolic stability in human liver microsomes assessed as half life in presence of NADPH at 0.5 uM measured after 4 hrs by LC/MS method; assay type: ADME, Microsome
B16-F0 [14] = assay: Antitumour activity against mouse B16-F0 cells transplanted in C57/BL mouse assessed as decrease in tumour weight at 10 mg/kg, ip measured after 16 days in relative to control; assay type: functional; design: scale not given: the % may be the effect or the level left; details: time 16 day
[15] = Binding affinity to pig brain tubulin at 37 degree C without preincubation; assay type: tissue-based, Sus scrofa; procedure, shortened: as §2
B16-F0 [16] = assay: Antitumour activity against mouse B16-F0 cells transplanted in C57/BL mouse assessed as decrease in tumour volume at 20 mg/kg, ip measured after 16 days in relative to control; assay type: functional; design: scale not given: the % may be the effect or the level left; details: time 16 day
B16-F0 [17] = assay: Induction of microtubule destabilization in mouse B16-F0 cells assessed as short and wrapped structure at 40 nM measured after 6 hrs by DAPI staining based immunofluorescent assay relative to control; assay type: cell-based; procedure, shortened: as §3
B16-F0 [18] = assay: Antitumour activity against mouse B16-F0 cells transplanted in C57/BL mouse assessed as decrease in tumour volume at 10 mg/kg, ip measured after 16 days in relative to control; assay type: functional; design: scale not given: the % may be the effect or the level left; details: time 16 day
[19] = Toxicity in C57/BL mouse […] with mouse B16-F0 cells assessed as kidney histology at 10 to 20 mg/kg, ip measured after 16 days by H and E staining method in relative to control; assay type: organism-based; details: in vivo, 384 h, dose 10-20 mg/kg, time 16 day
B16-F0 [20] = assay: Antitumour activity against mouse B16-F0 cells transplanted in C57/BL mouse assessed as decrease in tumour weight at 20 mg/kg, ip measured after 16 days in relative to control; assay type: functional; design: scale not given: the % may be the effect or the level left; details: time 16 day
[21] = Toxicity in C57/BL mouse […] with mouse B16-F0 cells assessed as liver histology at 10 to 20 mg/kg, ip measured after 16 days by H and E staining method in relative to control; assay type: organism-based; details: in vivo, 384 h, dose 10-20 mg/kg, time 16 day
B16-F0 [22] = assay: Stabilization of microtubules in mouse B16-F0 cells at 40 nM measured after 6 hrs by DAPI staining based Immunofluorescent assay relative to control; assay type: cell-based; procedure, shortened: as §3

SMILES	IC50 (HCT-116) [nM]	IC50 (A549) [nM]	IC50 (B16-F0 [1]) [nM]	IC50 (MCF7 [2]) [nM]	IC50 (HeLa) [nM]	IC50 [4] [nM]	IC50 [5] [nM]	half-life at 0.5 µM [6] [h]	Activity (MCF7 [7])	Activity [8]	IC50 [9] [nM]	half-life at 0.5 µM [13] [h]	Activity (B16-F0 [14]) [%]	IC50 [15] [nM]	Activity (B16-F0 [18]) [%]	Activity [21]	also measured
COc1cc2c(c(OC)c1OC)-c1ccc(OC)c(=O)cc1[C@@H](NC(C)=O)CC2 [COLCHICINE]	42	107	87	18	81												Activity (B16-F0 [3]): Active
COc1cc(-c2ccnc3cc(-c4ccc(C)cc4)nn23)cc(OC)c1OC	48	3	21	47	21	2100	2100	2	Active	Non-Toxic	1600	2.08	38.6	2100	40.1	Non-Toxic	inhibition (B16-F0 [10]): Active; inhibition (MCF7 [11]): Active; inhibition (B16-F0 [12]): Active; Activity (B16-F0 [16]): 77.4%; Activity (B16-F0 [17]): Active; Activity [19]: Non-Toxic; Activity (B16-F0 [20]): 74.5%
COc1cc(-c2ccnc3cc(-c4ccc5c(ccn5C)c4)nn23)cc(OC)c1OC	39	15	48	3	19	6700	6400	0.117	Active		5700	0.333		6700			
CC(=O)O[C@H]1C(=O)[C@@]2(C)[C@H]([C@H](OC(=O)c3ccccc3)[C@]3(O)C[C@H](OC(=O)[C@H](O)[C@@H](NC(=O)c4ccccc4)c4ccccc4)C(C)=C1C3(C)C)[C@]1(OC(C)=O)CO[C@@H]1C[C@@H]2O [PACLITAXEL]			21		41					Non-Toxic			60.4		63.8	Non-Toxic	Activity (B16-F0 [22]): Active
